# ASAP1 inh = inhibitors of human ASAP1 ArfGAP activity; Q9ULH1; ASAP1-stimulated ARF1 GTP hydrolysis, GDP FP detection; inhibition, % at 16.5 µM; actives 0.19% (n = 360,000); AID 624377; in the data active = inhibition above about 25%
# ARFGAP1 inhibitor = rat ARFGAP1 inhibition; actives 0.26% (n = 360,000); Q62848; inhibition, % at 16.5 µM; Arfgap1-stimulated ARF1 GTP hydrolysis, GDP FP detection;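 active = inhibition above a per-plate limit, mean inhibition of low control wells plus 3 SD, cut at about 25% in these data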
# Target sequence (Q62848 1-136 limits assumed): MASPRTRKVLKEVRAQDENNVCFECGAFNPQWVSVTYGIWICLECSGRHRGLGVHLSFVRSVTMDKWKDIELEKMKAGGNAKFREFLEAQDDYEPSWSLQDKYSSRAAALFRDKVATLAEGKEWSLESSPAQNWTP
#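 Repeats: one replicate per compound; assay system: rat Arfgap1 catalytic domain, aa 1-136; times: enzyme reaction 120 min at 25 °C after 20 min preincubation; detection: FP of antibody-bound GDP Alexa 633 tracer, ex 620/em 688 nm; benchmarks: high control wells lacking Arfgap1, low control full reaction with DMSO; reagent: human ARF1(Δ1-17)-GTP substrate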
# EBNA-1 inhibitor = blocks EBNA-1 binding to DNA; actives 0.34% (n = 300,000); EBNA-1 DNA binding, fluorescence polarization; AID 1950; inhibition, % at 14.8 µM; in the data active = inhibition above about 28%
# ZTA counter = ZTA (EBV) inhibition in EBNA-1 counter-screen. ZTA-DNA binding, fluorescence polarization. actives 0.15% (n = 320,000). inhibition, % at 11 µM. AID 2234. P03206; in the data active = inhibition above about 33%
# Target sequence (P03206 whole entry, looked up): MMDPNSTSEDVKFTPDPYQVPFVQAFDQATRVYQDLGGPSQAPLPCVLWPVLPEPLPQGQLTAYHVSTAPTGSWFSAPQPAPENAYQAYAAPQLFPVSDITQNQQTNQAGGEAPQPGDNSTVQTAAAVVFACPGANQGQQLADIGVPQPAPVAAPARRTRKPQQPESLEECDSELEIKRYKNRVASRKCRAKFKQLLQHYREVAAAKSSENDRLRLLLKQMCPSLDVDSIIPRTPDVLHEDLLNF
# A number is an active result; n = inactive; x = no result shown; + = active, no number. An excerpt weighted towards active compounds, which were near 0.75% of everything screened.
SMILES,ASAP1 inh,ARFGAP1 inhibitor,EBNA-1 inhibitor,ZTA counter
CN(C)c1ccc(C=c2c3cc([N+](=O)[O-])ccc3n3c2cc(-c2ccccc2)[n+]3C)cc1,n,39,x,x
COc1ccc(C2SCC(C(=O)O)N2C(C)=O)cc1OC (configuration not stated),n,27,n,n
C#CCOCCOCCOCCNc1nc(N2CCN(C(=O)CCCCCCCCCCNC(=O)[C@H]([C@@H](C)CC)n3cc(CCCCN=C(N)N)nn3)CC2)nc(N2CCN(C(=O)CCCCCCCCCCNC(=O)[C@H]([C@@H](C)CC)n3cc(CCCCN=C(N)N)nn3)CC2)n1,x,x,n,147
N#Cc1ccc2nc(-c3ccc(CN4CCC5(CC4)CNc4ccccc45)cc3)c(-c3ccccc3)nc2c1,n,n,x,x
CCc1cc2c(nc1CC)CCCN2S(=O)(=O)c1ccc(C#N)cc1,n,n,x,x
CN1CCCCC(NC(=O)CCl)C1=O (configuration not stated),n,n,x,x
O=C(O)c1ccc(-c2nc(-c3ccccc3)cs2)cc1,n,n,n,n
Cc1cccc(/C=C2/Sc3ccc(C(=O)NCCN4CCCC4)cc3NC2=O)c1,n,n,n,n
CC1(C)c2[nH]c3ccccc3c2C[C@@H]2C(=O)N(c3cc(F)ccc3F)C(=O)N21,28,n,n,n
COc1ccc2c(c1)c(=O)oc1cc(OCC(=O)N3CCCC(C)C3)ccc12 (configuration not stated),41,43,n,n
COC1=C(Br)C(=O)c2ncccc2C1=O,47,n,x,x
O=C(Cc1ccccc1)N/N=C/c1cc(Br)c(Br)o1,27,n,n,n
C#CCOCCOCCOCCNc1nc(N2CCN(C(=O)CCCCCCCCCCNC(=O)[C@H]([C@@H](C)CC)n3cc(CCCCCN)nn3)CC2)nc(N2CCN(C(=O)CCCCCCCCCCNC(=O)[C@@H]([C@H](C)CC)n3cc(CCCCCN)nn3)CC2)n1,x,x,n,65
O=C(NCC1CCN(C(=O)C(=O)c2cc3ccccc3o2)CC1)c1ccc2c(c1)OCCCO2,n,n,x,x
Cc1ccc2nc(NC(=O)c3ccc(N4C(=O)CCC4=O)cc3)sc2c1,n,n,35,n
CC1CCCN(c2cccc3c2S(=O)(=O)N(Cc2cccc(Cl)c2)[C@@H](C)[C@H](c2ccccc2)O3)C1 (some centres not stated),n,n,x,x
O=C(Nc1ccccc1)c1cccc(N2C(=O)C3C4C=CC(C5CC45)C3C2=O)c1 (configuration not stated),n,n,n,n
Cc1cc(C)c2oc(-c3ccc(C)c(NC(=S)NC(=O)c4cccs4)c3)nc2c1,n,n,n,n
CCN(CC)c1ccc(N=C2C(=O)Nc3ccccc32)cc1,n,n,+,+
NC(=O)c1sc2nc3c(c(-c4ccco4)c2c1N)CCC3,n,n,n,n
Cc1cc(N)ccc1-n1c(C)ccc1C,n,n,29,55
O=C(CNS(=O)(=O)c1cccc(Cl)c1)Nc1ccc(-c2nc3ccccc3s2)cc1,n,n,55,n
O=C(O)CCNc1cc(N2CCN(C(=O)c3ccco3)CC2)c2noc3c2c1C(=O)c1ccccc1-3,n,n,127,163
Cc1ccc(NC2=C/C(=N/S(=O)(=O)c3cccs3)c3ccccc3C2=O)cc1,33,n,n,n
O=C(Nc1ccc(-c2nc3ccccc3o2)cc1)c1ccc2c(c1)OCO2,n,n,n,n
SMILES,ASAP1 inh,ARFGAP1 inhibitor,EBNA-1 inhibitor,ZTA counter
CC(C)OC(=O)[C@@H](Cc1ccccc1)N[C@H](/C=C/c1ccccc1)[C@@H](O)Cc1ccccc1,n,n,x,x
CN(C(=O)[C@@H](Cc1ccccc1)NC(=O)[C@H]1O[C@@H](n2cnc3c(=O)[nH]c(N)nc32)[C@H](O)[C@@H]1O)C1CCCCC1,n,n,x,x
COc1cc2c(cc1OC)[C@](C)(c1ccccc1)C[C@@H]2NCC=C(C)C,n,n,x,x
COc1ccc(-c2cc3ccccc3oc2=O)cc1NC(=O)c1ccc(Br)o1,n,n,n,n
O=C(CSc1ncccn1)N1CCCc2ccccc21,n,n,n,n
Cc1ccccc1NC(=O)Nc1nc2ccc(S(C)(=O)=O)cc2s1,n,n,155,38
CC(=O)c1ccc(NC(=S)N2CCN(CCN3C(=O)c4cccc5cccc(c45)C3=O)CC2)cc1,n,n,n,n
Cc1sc2nc(C(C)C)nc(SCC(=O)NC3CC3)c2c1C,n,n,129,69
COc1ccc(C2CC(=O)C(c3cc(OC)c(OC)c(OC)c3)=CN2Cc2ccccc2)cc1 (configuration not stated),n,n,x,x
N=C1CCC(=N)c2c1c(O)c1ccccc1c2O,x,x,n,37
CCOC(=O)C1(CC2CC2)CCN(C(=O)c2cc(OC)nc3ccccc23)CC1,n,n,29,34
Cc1cccc(-c2noc(CCCC(=O)Nc3ccc(C(N)=O)cc3)n2)c1,n,n,n,n
C=Cc1c(C)c2cc3[nH]c(cc4nc(cc5nc(cc1[nH]2)C(C)=C5CCC(=O)O)C(CCC(=O)O)=C4C)c(C)c3C=C,n,n,96,146
CC(NC(=O)c1cc(-c2cccnc2)nc2ccc(Br)cc12)C1CCCO1 (configuration not stated),n,n,160,151
CC(=O)O[C@@H]1C=C[C@@H](C#Cc2ccc(C(C)(C)C)cc2)O[C@@H]1COC(=O)NCc1ccccc1,n,n,x,x
Cc1ccc(S(=O)(=O)NCC2CCN(C(=O)C(=O)c3cc4ccccc4o3)CC2)cc1,n,n,x,x
O=C(Nc1cccc(S(=O)(=O)NC2=NCCCCC2)c1)c1cc(-c2ccncc2)nc2ccccc12,n,n,n,n
CCN(CC)c1ccc(N=Cc2c(C)[nH]c3ccccc23)cc1,n,n,199,188
O=C(NC(=S)Nc1ccc(NC(=O)c2cccs2)cc1)c1cc2ccccc2o1,n,n,69,n
Cc1ccccc1C(=O)N(C)[C@H]1C[C@H]2c3[nH]c4c(-c5ccc6c(c5)OCO6)cccc4c3CCN2C(=O)[C@H]1[C@H](C)O,n,n,x,x
CC(C)(C)c1cc(=O)n(-c2ccccc2)[nH]1,n,29,n,n
CCc1ccccc1N(C(=O)c1snc(C(N)=O)c1N)C(C(=O)NCC1CCCO1)c1ccc(N(C)C)cc1 (configuration not stated),n,n,x,x
CCN1C(=O)N(C(C)=O)[C@@H]2C[C@H](C(=O)N3CCCC3)[C@H](C)[C@H](c3ccccc3)C[C@@H]21,n,n,x,x
CCn1c2c(n(C(C)=O)c1=O)C=C(C(=O)N1CCCC1)C(C)C(c1ccccc1)=C2 (configuration not stated),n,n,x,x
O=C1/C(=C/c2ccc(C(=O)O)cc2)CCC/C1=C\c1ccc(C(=O)O)cc1,n,n,n,61
SMILES,ASAP1 inh,ARFGAP1 inhibitor,EBNA-1 inhibitor,ZTA counter
Cc1onc(-c2c(F)cccc2Cl)c1-c1ncc(-c2ccc(Cl)cc2)o1,n,n,x,x
COCCN1Cc2cc(C(=O)OC)c3c(c2C1=O)c1cc(OC)ccc1n3S(=O)(=O)c1ccc(C)cc1,n,n,x,x
O=C(/C=C/c1cccnc1)c1ccc(NC(=O)c2cccc(Br)c2)cc1,26,n,n,n
O=C1/C(=C/c2cccnc2)CCC/C1=C\c1cccnc1,n,n,n,38
CCN(CC)c1ccc(C=Nc2ccc(N(C)C)cc2)c(O)c1,n,n,+,+
CCN(CC)c1ccc(N=Cc2ccc(N(CC)CC)cc2O)cc1,n,n,129,192
COc1cc(N(C)C)ccc1C=c1c2ccccc2n2c1cc(-c1ccccc1)[n+]2C,36,n,x,x

# Source: PubChem (The Scripps Research Institute Molecular Screening Center)
